Compound activity from PubChem.
HSF1 inh – HSF1 inhibition; NIH3T3-HGL HSE-luciferase, MG132-induced, luminescence 8 h; stronger effect = lower value; activity change, negative = inhibition, % at 7.5 µM (by protocol); actives 0.77% (n = 300,000); AID 2098;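 active = more than half of replicate wells show activity change below -50%, luminescence cut by over half; inconclusive = some wells, but at most half, below -50%; inactive = no replicate well below -50%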;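 also: luciferase reports HSF-1 transcriptional activity via heat shock element; 0% = median of DMSO wells and -100% = zero luminescence signal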
HSF1 activator – increases HSF-1 driven luciferase reporter signal. NIH3T3-HGL HSF-1 luciferase reporter, MG132, 8 h; 100% = twice DMSO control signal. activation, % at 9 µM. actives 1.7% (n = 300,000). AID 504408;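 active = mean replicate activation of at least 50% with a set share of replicates each reaching 50%; inconclusive = only one of those two conditions met; inactive = mean below 50% and too few replicates reaching it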;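 also: 0% = median of the neutral control wells and 100% = twice that signal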
Hsp70 activator – switches on Hsp70 transcription; HeLa Hsp70 promoter luciferase reporter, luminescence; scaled: vehicle 0, proteasome-inhibitor control 100%; actives 0.04% (n = 200,000); activation, % at 10 µM;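 active = activation above the mean across all tested compounds plus 3 SD, cutoff set per campaign, cut at about 5.5% in these data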;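 also: 100% = MG132 at 30 µM as the positive control and 0% = DMSO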
T cruzi inh – T. cruzi replication inhibition; T. cruzi beta-gal in NIH3T3, luminescence, 90 h; inhibition, % (no concentration beside the values); actives 1.4% (n = 300,000);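 active = mean inhibition across valid replicates above about 55%, limit read from the data; inconclusive = mean below that limit but half or more replicates reach it; inactive = mean below it, under half of replicates reach it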;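 also: signal also drops with host cell toxicity which is not excluded here; 0% = plate median of DMSO wells and 100% = zero luminescence signal; higher percent means less beta-gal luminescence so fewer parasites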
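Material: NIH/3T3 host cells with β-galactosidase reporter T. cruzi; Input: 5,000 host fibroblasts per well; Medium: DMEM, 2% fetal bovine serum; Compound: 50 nL DMSO compound solution per well; Schedule: 3 h host attachment, then at least 90 h co-culture; Detection: luminescent β-galactosidase signal after 60 min lysis.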
L major viab – reduces viability of Leishmania major promastigotes; inhibition, % at 10 µM; resazurin fluorescence viability; actives 9% (n = 200,000); in the data active = inhibition above about 50%;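 also: promastigotes grown with compound for 44 hours at 28 °C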
* marks the source's active call; other numbers are inactive results; ? = inconclusive; nt = no result given. Shown is part of a subset that was picked to be rich in hits.

SMILES	HSF1 inh	HSF1 activator	Hsp70 activator	T cruzi inh	L major viab
O=C(Nc1nc2ccccc2s1)c1cnccn1	7	22	0	-19	13
O=C(Nc1ccccc1N1CCCC1)c1ccc([N+](=O)[O-])cc1Cl	-4	14	0	56*	0
Cc1ccc(Cl)cc1NC(=O)CN1CCOCC1	1	13	nt	-6	nt
NNC(=O)COc1cccc2cccnc12	-1	3	0	-11	-4
O=C1CCCN1CCC1CCN(C(=O)Nc2ccccc2)CC1	-68*	-73	0	-24	-7
CC1=CC(C)(C)NC(=S)N1c1cccc2ccccc12	-1	-13	0	-8	15
COCCNC(=S)N(CCc1c(C)[nH]c2ccc(F)cc12)Cc1ccc(C)cc1	5	17	nt	23	nt
Cn1cc(CCNCc2cn[nH]c2-c2ccc(-c3ccccc3)cc2)cn1	12	8	nt	11	nt
Cn1c(SCC(=O)NCc2ccco2)nnc1-c1c[nH]c2ccccc12	2	-7	0	-13	-5
CCN1CCS/C1=C\C=C\C1=[N+](CC)CCS1	-11	3	0	52	100*
CN(C)CCCNCCNC(=O)/C=N\O	-6	6	0	-3	-4
CC1CC(C)CN(CC(O)COCCOc2ccc(Br)cc2)C1 (configuration not stated)	10	31	0	21	92*
COc1cccc(-c2nnc(N)o2)c1	-3	13	nt	-6	nt
Cc1cc(C)cc(NC(=S)Nc2ccccn2)c1	12	-4	0	-1	7
Cc1nc2ccccc2nc1OCC(=O)NCC(F)(F)F	-2	2	0	-23	58*
COc1cc2c(OC(C)=O)c3c(c(-c4ccc5c(c4)OCO5)c2cc1OC)C(=O)OC3	-12	-12	-1	30	-8
CCn1nc(C(=O)OCC(=O)c2ccc(F)cc2)c2ccccc2c1=O	-1	0	0	-3	-3
C(#Cc1ccccc1)C[N+]1(CC#Cc2ccccc2)CCCC1	-10	-10	0	-10	100*
O=C1CC(Sc2nnnn2-c2ccccc2)C(=O)N1c1cccc(Cl)c1 (configuration not stated)	26	11	0	-7	71*
COC(=O)c1cc(S(=O)(=O)NCc2ccc(F)cc2)cn1C	-53*	-63	nt	-3	nt
CCN(CC)CCNC(=S)Nc1ccc(Cl)cc1	12	14	0	12	-6
COc1ccc(C(=O)C(CN2CCCC2)c2ccccc2)cc1 (configuration not stated)	7	-1	0	3	100*
Cc1cc(Nc2ccc3c(c2)OCCO3)c2cc(Cl)ccc2n1	-58*	-58	0	35	100*
O=C(c1sc2cc([N+](=O)[O-])ccc2c1Cl)N1CCOCC1	6	10	0	-5	-7
Nc1n[nH]c(-c2ccccc2)n1	-13	-5	0	-16	-4
SMILES	HSF1 inh	HSF1 activator	Hsp70 activator	T cruzi inh	L major viab
COc1ccc(-n2cc(CNCCc3cscn3)c(-c3ccccc3Cl)n2)cc1	28	59*	0	-10	17
Cc1ccc(C(C(=O)NC2CCCCC2)N(Cc2ccco2)C(=O)C2COc3ccccc3O2)o1 (configuration not stated)	10	-13	0	19	19
CCC(=O)N1CCN(c2ccc(NC(=O)COc3ccc(CC)cc3)cc2)CC1	27	67*	nt	-6	nt
CC(C)CCn1c(Sc2nc3ccccc3o2)nc2c1c(=O)[nH]c(=O)n2C	5	29	0	16	95*
COc1ccc(C(C[N+](=O)[O-])c2c(-c3ccccc3)cc3ccccn23)c(OC)c1 (configuration not stated)	42	46	0	34	100*
CNC(=S)Nc1ccc(C23CC4CC(CC(C4)C2)C3)cc1	-14	-11	0	45	51*
CN1C(=O)/C(=C\c2ccco2)N=C1c1ccc(Cl)cc1Cl	2	11	nt	nt	nt
CCc1ccc(/C=C2\SC(=S)N(CCCC(=O)Nc3ccccn3)C2=O)cc1	?	-50	-1	62*	-2
CN1C(=O)/C(=C/c2ccccc2OCc2ccccc2F)NC1=S	7	10	0	-21	62*
CN1CC(=O)N(CC(=O)Nc2cc(Cl)cc(Cl)c2)C1=O	3	5	0	-7	-2
Cc1cc(C)cc(OCC(=O)OCC(=O)Nc2c(C)n(C)n(-c3ccccc3)c2=O)c1	-16	-41	0	7	-9
Cc1cccc(-n2ncc3c(Nc4ccc(F)cc4)ncnc32)c1	31	51*	nt	6	nt
CCSc1nc2ccccc2n1CC(=O)OC	-4	3	-1	-2	0
COCCNC(=S)NNc1ccccc1[N+](=O)[O-]	0	-3	0	5	-12
O=C(OC(C(=O)NC1CCCC1)c1cccnc1)C1=Cc2ccccc2OC1 (configuration not stated)	-3	-6	0	1	94*
Cc1cc(=O)[nH]c(N=N/C(=N/Nc2ccccc2C)c2ccccc2)n1	-5	-10	0	40	98*
Cc1nn(CC(N)=O)c(=O)c2ccccc12	0	-14	0	58*	100*
Cc1ccc(Nc2nc(N/N=C\c3ccc4c(c3)OCO4)nc(N3CCOCC3)n2)cc1	-7	2	0	58*	54*
CN1CCC(N(CCc2ccccc2)C(=O)CCC(=O)O)CC1	-1	-5	nt	-7	nt
Cc1nc2ccc(NC(=O)c3ccc(S(=O)(=O)N(C)c4ccccc4)cc3)cc2s1	-2	0	-1	26	99*
O=C(NCCCn1ccnc1)c1nn2c(C(F)(F)F)cc(-c3ccc(Br)cc3)nc2c1Cl	-12	-1	0	13	100*
c1ccc(OCCN2CCN(Cc3nc(-c4ccc5c(c4)OCO5)no3)CC2)cc1	4	11	0	43	68*
C/C(CC(=O)Nc1ccc2c(c1)OCCO2)=N\NC(=O)COc1ccc(C)cc1Br	5	2	nt	16	nt
O=C(NCCN1CCOCC1)c1ccc(=O)n(Cc2ccc(Cl)cc2)c1	-3	2	0	-14	-3
Cc1cc(C)n2nc(-c3ccsc3-n3c(C)ccc3C)cc2n1	-6	4	0	55*	2
CC(C)c1ccc(NC(=O)Cn2c(=O)oc3cccnc32)cc1	-8	6	nt	-21	nt
COc1ccc(N2C(=O)C(C)(C)C2c2c(O)ccc3ccccc23)cc1 (configuration not stated)	-73*	-79	nt	5	nt
